Measured values: ChEMBL document CHEMBL3045343, “Nematicidal activity of 2-thiophenecarboxaldehyde and methylisothiocyanate from caper (Capparis spinosa) against Meloidogyne incognita” (J Agric Food Chem, 2012)
Converted amounts (≈) assume the structure as drawn.

Columns and labels:
[1] = system: Meloidogyne incognita; test: Nematicidal activity against Meloidogyne incognita (root-knot nematode) juveniles J2 assessed as paralysis after 1 hr; format: functional, organism-based
How it was run: (§1)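 M. incognita (Italian population reared on tomato cv. Roma VF) J2 hatched from egg masses in distilled water at 25 ± 2 °C. Methanol stocks diluted with Tween 20 in water (final methanol ≤1% v/v). Working solution at double strength mixed 1:1 with a suspension of 25 J2 per well. Held covered, dark, 20 °C. Paralysis scored by inverted microscope. Corrected by Schneider-Orelli against water control. EC50 from log-logistic regression. Six replicates; four experiments.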

[2] = system: Meloidogyne incognita; test: Nematicidal activity against Meloidogyne incognita (root-knot nematode) juveniles J2 assessed as paralysis after 1 day; format: functional, organism-based; settings: 24 h; how it was run: as §1
[3] = system: Meloidogyne incognita; test: Toxicity against Meloidogyne incognita (root-knot nematode) juveniles J2 at 100 mg/L after 24 hr; format: functional
How it was run: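 J2 were immersed in 100 mg/L test solution in multiwell plates containing 25 J2 per well. Plates were held in the dark at 20 °C. Paralysis or death was scored by microscope after 24 h and corrected against the water control.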

Compound	EC50 [1] [µg/mL]	EC50 [2] [µg/mL]	mortality at 100 µg/mL [3] [%]
N#Cc1ccc(C=O)s1	> 250	> 250	–
O=Cc1ccc[nH]1	> 1000	392 (≈ 4120 µM)	–
Cn1cccc1C=O	> 1000	> 1000	–
N#Cc1c[nH]c2ccccc12	> 250	68.9 (≈ 485 µM)	–
N#Cc1ccc(C#N)s1 [2,5-THIOPHENEDINITRILE]	> 250	> 250	–
O=Cc1ccc(C=O)s1 [2,5-THIOPHENENEDICARBOXALDEHYDE]	1.2 (≈ 8.56 µM)	1.13 (≈ 8.06 µM)	–
O=Cc1ccccn1 [2-PYRIDINECARBOXALDEHYDE]	25 (≈ 233 µM)	3.6 (≈ 33.6 µM)	100
O=C1CCCN1 [2-PYRROLIDONE]	> 250	> 250	–
N#Cc1cccs1 [2-THIOPHENECARBONITRILE]	> 100	> 100	–
O/N=C/c1cccs1 [2-THIOPHENECARBOXALDEHYDE OXIME]	> 250	> 250	–
O=Cc1cccs1 [2-THIOPHENENECARBOXALDEHYDE]	105 (≈ 936 µM)	14.1 (≈ 126 µM)	100
O=Cc1c[nH]c2ccccc12 [3-FORMYLINDOLE]	> 250	301 (≈ 2070 µM)	–
O=C1Nc2ccccc2C1=O [ISATIN]	> 250	> 250	–
CN=C=S [METHYLISOTHIOCYANATE]	> 10	7.86 (≈ 107 µM)	–
O=Cc1cccnc1 [NICOTINALDEHYDE]	> 250	> 10	–
